The values below come from ChEMBL document CHEMBL1149025, “Cytotoxic and antibacterial dihydrochalcones from Piper aduncum” (1994).

Holding throughout (assay type): functional
The test system of one assay is Biomphalaria glabrata. The assay is described as follows: Molluscicidal activity against Biomphalaria glabrata assessed as mortality after 24 hrs by microscopy. In short, it runs like this:
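Snails exposed to samples dissolved in 100 μl DMSO and diluted to 100 ml with distilled H₂O. After 24 h, snails counted dead when no heartbeat was seen under the microscope.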

The subject of a further assay is Micrococcus luteus. The assay is described as follows: Antibacterial activity against Micrococcus luteus ATCC 9341 by bioautographic assay. Summed up:
(§1)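 Overnight 37° nutrient-broth cultures; the developed TLC plate was dipped in the bacterial suspension and held moist at 37° for 20 h. It was then sprayed with 0.5% iodonitrotetrazolium chloride in H₂O and kept a further 4 h moist at 37°. Pure compounds were spotted (3 mm) at 0.1–5 μg in CH₂Cl₂, with chloramphenicol as positive control.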

The subject of a further assay is Bacillus subtilis. The assay is described as follows: Antibacterial activity against Bacillus subtilis ATCC 6633 by bioautographic assay. In short, it runs like this:
as §1

In the next assay the test system is Escherichia coli. The assay is described as follows: Antibacterial activity against Escherichia coli ATCC 25922 by bioautographic assay. Summed up: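 Bioautography used an overnight 37° nutrient-broth culture, and the developed TLC plate was dipped in the suspension. It was incubated moist at 37° for 6 h, sprayed with 0.5% aqueous iodonitrotetrazolium chloride, then kept moist at room temperature for 15 h. White zones against pink colonies marked inhibition. Pure compounds were spotted (3 mm) at 0.1–5 μg in CH₂Cl₂, with chloramphenicol as positive control.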

Another assay relates to KB. The assay is described as follows: Cytotoxicity against human KB cells after 72 hrs. The note with it: read-out: ED50 (the source's name). In short, it runs like this:
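KB cells were grown in BME with 10% heat-inactivated FBS at 37° under 5% CO₂. Samples in DMSO (final 0.5%) were added at log growth phase, at five concentrations, for 72 h. Growth was measured by protein determination as a percentage of DMSO-only controls, corrected for starting cell number. Assays were run in duplicate, and ED₅₀ was taken from semilogarithmic plots of the averaged data.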

Values after ≈ are worked out from the molar mass of the structure shown. A value given as a limit tells only on which side of the number the result lay.

Turning to `COc1cc(O)c2c(c1)O[C@H](c1ccc(O)cc1)CC2=O` [SAKURANETIN], the LC100 in the assay with Biomphalaria glabrata was over 30 ppm. The MIC with Micrococcus luteus was 2 µg; against Bacillus subtilis, 0.5 µg; with Escherichia coli it was over 5 µg. Also, the EC50 with KB worked out at 10 µg/mL (≈ 34.9 µM).
Take `COc1cc(O)c(C(=O)CCc2ccc(O)cc2)c(O)c1` [ASEBOGENIN]: the LC100 in the assay with Biomphalaria glabrata amounted to 12 ppm. Also, the figures for the MIC against Micrococcus luteus, in the assay with Bacillus subtilis and against Escherichia coli were 0.6 µg, 0.1 µg and over 5 µg, respectively. Besides, the EC50 with KB was over 10 µg/mL.
Consider `COC(=O)c1ccc(O)c(C(C=C(C)C)c2c(OC)cc(O)c(C(=O)CCc3ccccc3)c2O)c1` (stereo not given) [PIPERADUNCIN A], for which the MIC in the assay with Micrococcus luteus is 1.6 µg; against Bacillus subtilis, 1.6 µg; in the assay with Escherichia coli, over 5 µg. Further, the EC50 with KB was determined as 2.3 µg/mL (≈ 4.69 µM).
As for `COc1cc(O)c(C(=O)CCc2ccccc2)c(O)c1Cc1c(OC)cc(O)c(C(=O)CCc2ccccc2)c1O` [PIPERADUNCIN C], the MIC with Micrococcus luteus is 3 µg; with Bacillus subtilis, 1.5 µg; against Escherichia coli, over 5 µg. Moreover, the EC50 with KB is over 10 µg/mL.
For the molecule `COc1cc(O)c(C(=O)CCc2ccccc2)c(O)c1`, the LC100 in the assay on Biomphalaria glabrata is reported as over 30 ppm. Besides, the MIC against Micrococcus luteus was 0.3 µg; against Bacillus subtilis, 0.3 µg; with Escherichia coli, over 5 µg. For the same molecule, the EC50 with KB is over 10 µg/mL.
Consider `COc1cc([C@@H]2c3cc4c(cc3[C@H](O)[C@H]3COC(=O)[C@H]23)OCO4)cc(OC)c1OC` [PODOFILOX], for which, in the assay with KB, the EC50 was determined as 0.0003 µg/mL (≈ 0.000724 µM).
Consider `COC(=O)c1ccc2c(c1)C[C@H](C(C)(C)O)O2` [ANODENDROIC ACID METHYL ESTER], for which the MIC was over 5 µg against Micrococcus luteus, 3.2 µg in the assay with Bacillus subtilis and over 5 µg against Escherichia coli. Also, the EC50 in the assay with KB is over 10 µg/mL.
With `COC(=O)c1ccc(O)c([C@H]2c3c(OC)cc(O)c(C(=O)CCc4ccccc4)c3O[C@@H]2C(C)(C)O)c1` [PIPERADUNCIN B], the values for the MIC against Micrococcus luteus, with Bacillus subtilis and against Escherichia coli were 0.4 µg, 0.2 µg and over 5 µg, respectively. Also, the EC50 in the assay on KB came to 4.7 µg/mL (≈ 9.28 µM).
Turning to `O=C(N[C@H](CO)[C@H](O)c1ccc([N+](=O)[O-])cc1)C(Cl)Cl` [CHLORAMPHENICOL], the MIC against Micrococcus luteus is 0.05 µg; against Bacillus subtilis it was 0.02 µg; with Escherichia coli, 0.05 µg.
